Assay results from ChEMBL document CHEMBL1146203, “Acridone-based inhibitors of inosine 5'-monophosphate dehydrogenase: discovery and SAR leading to the identification of N-(2-(6-(4-ethylpiperazin-1-yl)pyridin-3-yl)propan-2-yl)-2- fluoro-9-oxo-9,10-dihydroacridine-3-carboxamide (BMS-566419)” (J Med Chem, 2007).
Active and inactive are the calls of the source. The calls are words filed in the database; no cut-off is given here.

Columns and labels:
[1] = target: Inosine-5'-monophosphate dehydrogenase 2 (Homo sapiens, UniProt P12268); assay: Inhibition of human IMPDH2
CCRF-CEM = assay: Inhibition of CEM cell proliferation; type: functional, cell-based; settings: Homo sapiens
In short: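 Human CEM T-lymphoblasts grown in RPMI 1640 with 10% heat-inactivated FBS and penicillin/streptomycin. Seeded at 3000 cells/well with 0.5% DMSO; compounds tested in triplicate from 10 µM top concentration in 3-fold dilutions.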

PBMC = assay: Inhibition of T cell proliferation in PBMC cells; type: functional, cell-based; settings: Homo sapiens
In short: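 Human PBMCs isolated from heparinized whole blood by density gradient and plated at 5 × 10^4 cells/well in RPMI 1640 with 10% FBS. Stimulated with anti-CD3 OKT3 (200 ng/mL) plus soluble anti-CD28 (1 µg/mL). Compounds tested in triplicate from 3.3 µM in 3-fold dilutions with 0.5% DMSO for 72 h.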

Rattus norvegicus [2] = species: Rattus norvegicus; assay: Gastrointestinal toxicity in Lewis rat adjuvant arthritis model; type: organism-based; settings: in vivo
In short: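 Lewis rats in the adjuvant arthritis setting were given escalating oral daily doses for up to 14 days. Animals were monitored for diarrhea and weight loss, with gross examination and histopathology (crypt cell necrosis) used to define the maximum tolerated dose for GI toxicity.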

Rattus norvegicus [3] = assay: Efficacy against Freund's complete adjuvant-induced arthritis in Lewis rat assessed as inhibition of paw swelling at 15 mg/kg, po after 21 days; type: functional, organism-based; design: dose 15 mg/kg
In short: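 Adjuvant arthritis induced by subcutaneous Freund's complete adjuvant at the tail base in male Lewis rats. Oral dosing once daily for 21 days from day 0, vehicle 60% PEG400/40% 0.01 N HCl, 8 rats per group. Hind paw volume measured by plethysmometry at baseline and over three weeks; increase above baseline calculated; Student's t test against the vehicle group.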

[4] = Therapeutic index for gastrointestinal toxicity in Lewis rat adjuvant arthritis model; settings: read-out: TI
In short: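 GI therapeutic index in the rat adjuvant arthritis model, calculated as the ratio of exposure (AUC) at the maximum tolerated dose for GI toxicity to the AUC at the lowest efficacious dose.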

Row | Compound | IC50 [1] | IC50 (CCRF-CEM) | IC50 (PBMC) | Activity (Rattus norvegicus [2]) | Activity (Rattus norvegicus [3]) | selectivity ratio [4]
1 | CC(C)(NC(=O)c1ccc2c(=O)c3ccccc3[nH]c2c1)c1ccccn1 | 0.053 µM | 2.2 µM | – | – | – | –
2 | Cc1ccc(C(C)(C)NC(=O)c2cc3[nH]c4ccccc4c(=O)c3cc2F)cn1 | 0.023 µM | 0.75 µM | 0.27 µM | – | – | –
3 | CC(C)(C)NC(=O)c1ccc2c(=O)c3ccccc3[nH]c2c1 | 0.059 µM | 3.3 µM | – | – | – | –
4 | CN(C)CCOc1ccc(C(C)(C)NC(=O)c2cc3[nH]c4ccccc4c(=O)c3cc2F)cc1 | 0.02 µM | 0.56 µM | 0.21 µM | – | – | –
5 | CC(C)(NC(=O)c1cc2[nH]c3ccccc3c(=O)c2cc1F)c1ccccn1 | 0.029 µM | 1 µM | – | – | – | –
6 | CN(C)c1ccc(C(C)(C)NC(=O)c2cc3[nH]c4ccccc4c(=O)c3cc2F)cn1 | 0.022 µM | 0.85 µM | 0.34 µM | – | – | –
7 | CC(C)(NC(=O)c1cc2[nH]c3ccccc3c(=O)c2cc1F)c1ccccc1 | 0.011 µM | 0.83 µM | 0.22 µM | – | – | –
8 | CC(C)(NC(=O)c1ccc2c(=O)c3ccccc3[nH]c2c1)c1ccccc1 | 0.019 µM | – | 0.73 µM | – | – | –
9 | CC(C)(NC(=O)c1cc2[nH]c3ccccc3c(=O)c2cc1F)c1cccc(S(C)(=O)=O)c1 | 0.012 µM | 0.58 µM | 0.28 µM | – | – | –
10 | Cc1cc(C(C)(C)NC(=O)c2cc3[nH]c4ccccc4c(=O)c3cc2F)cnc1N1CCOCC1 | 0.011 µM | 0.87 µM | 0.27 µM | – | – | –
11 | C[C@H](NC(=O)c1ccc2c(=O)c3ccccc3[nH]c2c1)c1ccccc1 | 0.431 µM | – | – | – | – | –
12 | CN(C)S(=O)(=O)c1ccc(C(C)(C)NC(=O)c2cc3[nH]c4ccccc4c(=O)c3cc2F)cc1 | 0.01 µM | 0.66 µM | 0.2 µM | – | – | –
13 | COc1c(C)c2c(c(O)c1C/C=C(\C)CCC(=O)OCCN1CCOCC1)C(=O)OC2 [MYCOPHENOLATE MOFETIL] | – | – | – | Active | Active | 6.9
